Source: ChEMBL document CHEMBL3526151, “Reversible disulfide formation of the glutamate carboxypeptidase II inhibitor E2072 results in prolonged systemic exposures in vivo” (Drug Metab Dispos, 2012)

What was measured:
[1] = Cmax in Sprague-Dawley rat sciatic nerve at 10 mg/kg, po administered as single dose measured per gm of tissue by LC-MS/MS analysis; assay type: ADME, organism-based; set-up: dose 10 mg/kg, route oral
In short: (§1)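 Male Sprague-Dawley rats were dosed orally with 10 mg/kg/day, either once or daily for 5 days; n = 4 per group. Blood was taken by cardiac puncture and liver, kidney, brain and sciatic nerve were collected at 0–8 h post-dose. Tissues were homogenized in PBS containing NEM at equal volume per gram. NEM-derivatized analyte was extracted with methanol and quantified by LC-MS/MS (1–5000 ng/ml). Cmax is the observed value.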

[2] = AUC(0 to last) in Sprague-Dawley rat at 30 mg/kg, po administered via gavage measured under fasted conditions by LC-MS/MS analysis; assay type: ADME, organism-based; set-up: time 0 - last, dose 30 mg/kg, route oral; details: plasma
In short: (§2)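 Fasted male Sprague-Dawley rats (280–330 g) received 0.1, 1, 10 or 30 mg/kg by oral gavage in 50 mM HEPES buffered saline, pH 7.4. Blood drawn at 0.25–24 h into heparin/NEM tubes; plasma analyzed by LC-MS/MS. Cmax taken as observed. AUC by linear trapezoidal rule with extrapolation by λz. Cl/F and Vd/F reported. Mean ± S.D., n = 4–9.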

[3] = Apparent volume of distribution in Sprague-Dawley rat at 0.1 mg/kg, po administered via gavage measured under fasted conditions by LC-MS/MS analysis; assay type: ADME, organism-based; set-up: dose 0.1 mg/kg, route oral; details: in vivo; in short: as §2
[4] = Cmax in Sprague-Dawley rat liver at 10 mg/kg, po administered as single dose measured per gm of tissue by LC-MS/MS analysis; assay type: ADME, organism-based; set-up: dose 10 mg/kg, route oral; in short: as §1
[5] = AUC(0 to infinity) in Sprague-Dawley rat at 10 mg/kg, iv by LC-MS/MS analysis; assay type: ADME, organism-based; set-up: time infinity, dose 10 mg/kg, route intravenous; details: plasma
In short: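 Male Sprague-Dawley rats dosed intravenously at 10 mg/kg (n = 6). Blood sampling extended to 7 days into heparin tubes containing NEM. Plasma assayed for parent and homodisulfide by LC-MS/MS, calibration range 1–5000 ng/ml. Noncompartmental analysis, t1/2 = 0.693/λz. Mean ± S.D.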

[6] = Cmax in cynomolgus monkey at 5 mg/kg, iv administered as bolus injection by LC-MS/MS analysis; assay type: ADME, organism-based, Macaca fascicularis; set-up: dose 5 mg/kg, route intravenous; details: in vivo
In short: (§3)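 Cynomolgus monkeys (n = 3) received a nominal 5 mg/kg dose in 50 mM HEPES, TCEP-treated to prevent disulfide formation. Dosing was either an IV bolus via cephalic or saphenous vein or oral. Arterial cannula blood was collected into NEM-containing heparinized tubes for up to 9 days and analyzed by LC-MS/MS. Noncompartmental analysis gave t1/2 = 0.693/λz and F% = dose-normalized mean AUCinf p.o./i.v. ×100.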

[7] = Volume of distribution in Sprague-Dawley rat at 10 mg/kg, iv administered as bolus injection measured under fasted conditions by LC-MS/MS analysis; assay type: ADME, organism-based; set-up: dose 10 mg/kg, route intravenous; details: in vivo
In short: (§4)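 Jugular-cannulated male Sprague-Dawley rats, 280–330 g, fasted overnight to 4 h post-dose. Single dose in 50 mM HEPES-buffered saline pH 7.4, by oral gavage or as tail-vein i.v. bolus. Blood into heparin/NEM tubes at 0–24 h. Plasma measured by LC-MS/MS; noncompartmental analysis; Tmax observed; Vd = dose/(AUCinf·λz).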

[8] = Cmax in Sprague-Dawley rat liver at 10 mg/kg/day, po administered for 5 days measured per gm of tissue by LC-MS/MS analysis; assay type: ADME, organism-based; set-up: dose 10 mg/kg/day, route oral; in short: as §1
[9] = AUC(0 to infinity) in Sprague-Dawley rat at 30 mg/kg, po administered via gavage measured under fasted conditions by LC-MS/MS analysis; assay type: ADME, organism-based; set-up: time infinity, dose 30 mg/kg, route oral; details: plasma; in short: as §2
[10] = Apparent oral clearance in Sprague-Dawley rat at 1 mg/kg, po administered via gavage measured under fasted conditions by LC-MS/MS analysis; assay type: ADME, organism-based; set-up: dose 1 mg/kg, route oral; details: in vivo; in short: as §2
Rattus norvegicus [11] = assay: AUC(0 to infinity) in Sprague-Dawley rat at 0.1 mg/kg, po administered via gavage measured under fasted conditions by LC-MS/MS analysis; assay type: ADME, organism-based, Plasma; set-up: time infinity, dose 0.1 mg/kg, route oral; details: in vivo; in short: as §2
Cynomolgus monkey [12] = assay: AUC(0 to infinity) in cynomolgus monkey at 5 mg/kg, po by LC-MS/MS analysis; assay type: ADME, organism-based, Macaca fascicularis, Plasma; set-up: dose 5 mg/kg, route oral, time infinity; details: in vivo
In short: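 Cynomolgus monkeys (n = 3) dosed orally at a nominal 5 mg/kg in TCEP-treated 50 mM HEPES solution. Blood taken via iliac or femoral arterial cannula up to 9 days into heparin/NEM tubes. Plasma analyzed by LC-MS/MS. Cl/F and Vd/F derived noncompartmentally.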

[13] = Cmax in Sprague-Dawley rat kidney at 10 mg/kg/day, po administered for 5 days measured per gm of tissue by LC-MS/MS analysis; assay type: ADME, organism-based; set-up: dose 10 mg/kg/day, route oral; in short: as §1
[14] = Cmax in Sprague-Dawley rat brain at 10 mg/kg/day, po administered for 5 days measured per gm of tissue by LC-MS/MS analysis; assay type: ADME, organism-based; set-up: dose 10 mg/kg/day, route oral; in short: as §1
[15] = Cmax in cynomolgus monkey at 5 mg/kg, po by LC-MS/MS analysis; assay type: ADME, organism-based, Macaca fascicularis; set-up: dose 5 mg/kg, route oral; details: in vivo; in short: as §3
Cynomolgus monkey [16] = assay: Clearance in cynomolgus monkey at 5 mg/kg, iv administered as bolus injection by LC-MS/MS analysis; assay type: ADME, organism-based, Macaca fascicularis; set-up: dose 5 mg/kg, route intravenous; details: in vivo
In short: (§5)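 Cynomolgus monkeys (n = 3) given a 5 mg/kg intravenous bolus via cephalic or saphenous vein. Dosing solution in 50 mM HEPES, TCEP-treated. Arterial cannula blood collected up to 9 days into heparin/NEM tubes. Plasma assayed by LC-MS/MS. Noncompartmental analysis.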

Cynomolgus monkey [17] = assay: AUC(0 to infinity) in cynomolgus monkey at 5 mg/kg, iv administered as bolus injection by LC-MS/MS analysis; assay type: ADME, organism-based, Macaca fascicularis, Plasma; set-up: time infinity, dose 5 mg/kg, route intravenous; details: in vivo; in short: as §5
[18] = Clearance in Sprague-Dawley rat at 30 mg/kg, iv administered as bolus injection measured under fasted conditions by LC-MS/MS analysis; assay type: ADME, organism-based; set-up: dose 30 mg/kg, route intravenous; details: in vivo
In short: (§6)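 Male Sprague-Dawley rats (280–330 g), jugular vein cannulated, fasted overnight until 4 h post-dose. Single tail-vein bolus of 0.1, 1, 10 or 30 mg/kg in 50 mM HEPES buffered saline, pH 7.4. Blood drawn 0–24 h into heparin tubes containing NEM. Plasma quantified by LC-MS/MS after NEM derivatization. Noncompartmental analysis: AUClast by linear trapezoidal rule, Cl = dose/AUC0-∞. Mean ± S.D., n = 4–9.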

Rattus norvegicus [19] = assay: Clearance in Sprague-Dawley rat at 10 mg/kg, iv administered as bolus injection measured under fasted conditions by LC-MS/MS analysis; assay type: ADME, organism-based; set-up: dose 10 mg/kg, route intravenous; details: in vivo; in short: as §6
[20] = Phase 1 metabolic stability in human liver microsomes assessed as compound remaining at 10 uM measured for 1 hr by LC-MS/MS analysis in absence of cofactors; assay type: ADME; details: read-out: Stability
In short: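 Cofactor-free controls were run for each microsomal incubation: 0.5 mg/ml liver microsomes with 10 µM compound, omitting cofactors, so that cofactor-independent degradation could be measured. Samples were taken up to 1 h, quenched with acetonitrile containing internal standard, and the percent remaining was determined by LC-MS/MS.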

[21] = Tmax in Sprague-Dawley rat at 1 mg/kg, po administered via gavage measured under fasted conditions by LC-MS/MS analysis; assay type: ADME, organism-based; set-up: dose 1 mg/kg, route oral; details: in vivo; in short: as §4
[22] = Half life in Sprague-Dawley rat at 30 mg/kg, iv administered as bolus injection measured under fasted conditions by LC-MS/MS analysis; assay type: ADME, organism-based; set-up: dose 30 mg/kg, route intravenous; details: in vivo
Rattus norvegicus [23] = species on record: Rattus norvegicus; assay: Drug recovery in Sprague-Dawley rat plasma stability experiment; details: in vitro
[24] = Volume of distribution in Sprague-Dawley rat at 0.1 mg/kg, iv administered as bolus injection measured under fasted conditions by LC-MS/MS analysis; assay type: ADME, organism-based; set-up: dose 0.1 mg/kg, route intravenous; details: in vivo; in short: as §4

Cmax [1]: 203 ng/g
AUC(0-t) [2]: 76100 ng·h/mL
Vd/F [3]: 2.98 L/kg
Cmax [4]: 453 ng/g
AUC(0-inf) [5]: 87000 ng·h/mL
Cmax [6]: 68 µg/mL
Vd [7]: 1.43 L/kg
Cmax [8]: 457 ng/g
AUC(0-inf) [9]: 76600 ng·h/mL
CL/F [10]: 5.5 mL/min/kg
AUC (Rattus norvegicus [11]): 605 ng·h/mL
AUC (Cynomolgus monkey [12]): 24935.6 ng·h/mL
Cmax [13]: 388 ng/g
Cmax [14]: 32.4 ng/g
Cmax [15]: 10500 ng/mL
CL (Cynomolgus monkey [16]): 0.022 L/h/kg
AUC (Cynomolgus monkey [17]): 63622.1 ng·h/mL
clearance [18]: 3 mL/min/kg
CL (Rattus norvegicus [19]): 0.27 L/h/kg
remaining at 1 h, 10 µM [20]: > 90%
Tmax [21]: 34.8 min
half-life [22]: 244 min
Drug recovery (Rattus norvegicus [23]): 60%
Vd [24]: 0.2 L/kg
SMILES: O=C(O)c1cccc(-c2cccc(CCS)c2C(=O)O)c1
